In paper PMC4322771 (Biopolymers, 2008):
Ends that are not written are not given here.

Key:
[1] = tested on: Gal4(1–148)+KBP 2.20-mediated transcription; experiment: Competitive inhibition, firefly luciferase reporter assay in HeLa cells; assay type: cell-based; details: 0 → 20 μM, activity measured 40 h after compound addition
[2] = target: murine CBP KIX domain (CBP(586–672)) (Mus musculus, UniProt P45481); experiment: Fluorescence polarization binding to CBP KIX domain
Procedure, shortened: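 Test compounds carried a fluorescein label at the amino terminus and were held at a constant concentration. Each was incubated at 25°C with increasing concentrations of exogenously expressed murine CBP KIX domain (residues 586–672). Fluorescence polarization was read at each protein concentration. Dissociation constants were obtained by Levenberg-Marquardt least-squares fitting of the binding data.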

Sequence of murine CBP KIX domain (CBP(586–672)) (P45481 586-672): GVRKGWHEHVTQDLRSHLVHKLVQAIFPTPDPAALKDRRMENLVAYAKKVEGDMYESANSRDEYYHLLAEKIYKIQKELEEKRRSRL

Substance | Inhibitory activity on KBP 2.20-mediated transcription (in words) [1] | Fold lower dissociation constant for the KIX domain relative to KBP 1.66 [2]
SRAVRELLFGS | no impact | 
SWAVYELLFGS-NH2 (C-terminus assumed) [KBP 2.20] | little or no inhibitory activity | ~ 3 fold
